# Source: PMC3162150 (Cancer Chemotherapy and Pharmacology, 2011)
# Several values for one entry are separate records, joined by “and”; a condition that tells them apart may be missing. Equal values may be shown once. Read-outs that look alike come from different tables or passages of the source.
# Columns and labels:
# [1] = type: in vivo, human; settings: for AUC0–∞ ratio (90% CI), panobinostat + ketoconazole / panobinostat alone / C max ratio (90% CI), panobinostat + ketoconazole / panobinostat alone: geometric mean ratio; for CL/F: geometric mean
# [2] = Adverse events and laboratory safety assessment; type: in vivo, human
# [3] = type: in vivo, human
# Procedure, shortened: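 Patients took 20 mg of the oral test compound each Monday, Wednesday and Friday from day 15 (extension phase) until disease progression or withdrawal. Before that, in cycle 1, they had single 20 mg doses on day 1 and day 8; the day 8 dose followed a CYP3A inhibitor given at 400 mg once daily on days 5–9. Laboratory assessments were done weekly during the extension.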
# [4] = system: CYP3A; assay: Estimate of fraction of panobinostat cleared by CYP3A from AUC ratio; type: in vivo, human
# [5] = system: human cytochrome P450 CYP3A4; settings: in vitro; minor involvement of CYP2D6 and CYP2C19; no reference given; cited from earlier work
# [6] = cited from earlier work
# [7] = cited from earlier work; remark: listed apart in the source
# [8] = 12-lead ECG monitoring during the core phase
# [9] = 20 mg panobinostat, ketoconazole 400 mg
# [10] = 20 mg panobinostat, ketoconazole 400 mg, listed as panobinostat
# [11] = extension phase, panobinostat 20 mg MWF, 13 patients
# [12] = ref personal communication Margaret M Woo, Novartis
# [13] = period 1 (panobinostat only), N = 14
# [14] = period 3 (concomitant panobinostat and ketoconazole), N = 14
# [15] = period 2 (ketoconazole only), N = 14
structure (smiles),measurement,setting,value
Cc1[nH]c2ccccc2c1CCNCc1ccc(/C=C/C(=O)NO)cc1 [Panobinostat],change in T max or half-life in the presence of ketoconazole,[1]; [9],No substantial change
same,residual panobinostat in plasma prior to the day 8 dose,"[1]; after 20 mg dose on day 1, LLOQ 0.5 ng/ml",No residual panobinostat was detectable
same,"AUC0–∞ ratio (90% CI), panobinostat + ketoconazole / panobinostat alone",[1]; [9],1.8 (1.5–2.2)
same,"C max ratio (90% CI), panobinostat + ketoconazole / panobinostat alone",[1]; [9],1.6 (1.2–2.2)
same,"AUC0–∞ ratio (90% CI), panobinostat + ketoconazole / panobinostat alone",[1]; [10],1.8
same,"C max ratio (90% CI), panobinostat + ketoconazole / panobinostat alone",[1]; [10],1.6
same,Tmax,"[1]; human, plasma, oral, 20 mg",1 h
same,half-life,"[1]; human, plasma, oral, 20 mg",14 h
same,AUC(0-inf),"[1]; human, plasma, po, 20 mg",133 ng·h/mL
same,Cmax,"[1]; human, plasma, po, 20 mg",18.5 ng/mL
same,"T max difference, panobinostat + ketoconazole vs panobinostat alone",[1]; median (minimum and maximum difference),0.0 (−2.5 to 3.0) h
same,CL/F,[1]; panobinostat 20 mg + ketoconazole 400 mg,90.6 L/h
same,CL/F,[1]; panobinostat 20 mg alone,150.3 L/h
same,adverse events categorized as grade 1,[2]; core phase,42.9 % of all events
same,adverse events categorized as grade 2,[2]; core phase,35.7 % of all events
same,"anorexia, regardless of relationship to study drug","[2]; core phase, N = 14",4 patients
same,"diarrhea, regardless of relationship to study drug","[2]; core phase, N = 14",5 patients
same,"fatigue, regardless of relationship to study drug","[2]; core phase, N = 14",2 patients
same,"hypophosphatemia, regardless of relationship to study drug","[2]; core phase, N = 14",3 patients
same,"myalgia, regardless of relationship to study drug","[2]; core phase, N = 14",3 patients
same,"nausea, regardless of relationship to study drug","[2]; core phase, N = 14",3 patients
same,"vomiting, regardless of relationship to study drug","[2]; core phase, N = 14",4 patients
same,asymptomatic hypophosphatemia of grade ≥ 2,"[2]; during the trial, nine out of fourteen patients",64%
same,"anorexia, regardless of relationship to study drug",[2]; [11],7 patients
same,"diarrhea, regardless of relationship to study drug",[2]; [11],8 patients
same,"fatigue, regardless of relationship to study drug",[2]; [11],7 patients
same,"hypophosphatemia, regardless of relationship to study drug",[2]; [11],9 patients
same,"vomiting, regardless of relationship to study drug",[2]; [11],8 patients
same,"nausea, regardless of relationship to study drug","[2]; extension phase, single-agent panobinostat 20 mg oral MWF, 13 patients",10 patients
same,neutropenia,[2]; panobinostat administered for a prolonged period (extension phase),2 patients
same,Fractional excretion of phosphate,"[3]; Subj nr 00005, day 54, extension phase",5.3 (day 54) %
same,Fractional excretion of phosphate,"[3]; Subj nr 00005, day 61, extension phase",3.2 (day 61) %
same,Fractional excretion of phosphate,"[3]; Subj nr 00007, day 70, extension phase",19.4 (day 70) %
same,Fractional excretion of phosphate,"[3]; Subj nr 00007, day 77, extension phase",19.0 (day 77) %
same,Fractional excretion of phosphate,"[3]; Subj nr 00010, day 36, extension phase",2.7 (day 36) %
same,Fractional excretion of phosphate,"[3]; Subj nr 00010, day 43, extension phase",8.9 (day 43) %
same,contribution of CYP pathways to the overall metabolism,[4]; from fmCYP3A estimate,< 50%
same,fmCYP3A (fraction of panobinostat cleared by CYP3A),[4]; in vivo,0.4
same,share of oxidative metabolism mediated by CYP3A4,[5],70–98%
same,dose-limiting thrombocytopenia,"[6]; patients with Hodgkin's lymphoma, dose escalation, of 13 patients",four
same,grade 3/4 thrombocytopenia,"[6]; patients with Hodgkin's lymphoma, dose escalation",10 out of 13
same,inter-individual variability in pharmacokinetics,[7]; [12],60%
same,intra-individual variability in pharmacokinetics,[7]; [12],30%
same,dose dependence of C max and AUC,"[7]; two dose-escalation trials, dose between 20 and <60 mg",increase linearly with the dose
same,mean QTc increase at any moment compared with baseline,"[8]; core phase (15 days; panobinostat 20 mg days 1 and 8, ketoconazole days 5–9)",below 5%
same,increases in QTc ≥ 60 ms compared with baseline,"[8]; core phase, all three periods",No increases
same,Ectopic activity,[8]; [13],2 (14%) patients (%)
same,New QTcB >450 ms,[8]; [13],3 (21%) patients (%)
same,QTcB increase >60 ms,[8]; [13],0 patients (%)
same,ST segment depression,[8]; [13],0 patients (%)
same,Sinus bradycardia,[8]; [13],0 patients (%)
same,Sinus tachycardia,[8]; [13],0 patients (%)
same,T wave changes,[8]; [13],2 (14%) patients (%)
same,patients with other transient ECG abnormalities,[8]; [13],21%
same,Ectopic activity,[8]; [14],2 (14%) patients (%)
same,New QTcB >450 ms,[8]; [14],2 (14%) patients (%)
same,QTcB increase >60 ms,[8]; [14],0 patients (%)
same,ST segment depression,[8]; [14],2 (14%) patients (%)
same,Sinus bradycardia,[8]; [14],0 patients (%)
same,Sinus tachycardia,[8]; [14],2 (14%) patients (%)
same,T wave changes,[8]; [14],2 (14%) patients (%)
same,patients with other transient ECG abnormalities,[8]; [14],43%
"CC(=O)N1CCN(c2ccc(OCC3COC(Cn4ccnc4)(c4ccc(Cl)cc4Cl)O3)cc2)CC1 (stereo not drawn) [ketoconazole, reference compound]",Ectopic activity,[8]; [15],1 (7%) patients (%)
same,New QTcB >450 ms,[8]; [15],2 (14%) patients (%)
same,Sinus tachycardia,[8]; [15],0 patients (%)
same,T wave changes,[8]; [15],1 (7%) patients (%)
same,patients with other transient ECG abnormalities,[8]; [15],21%
same,QTcB increase >30 ms,"[8]; period 2 (ketoconazole only, day 5 until day 8), N = 14",3 patients (%) and 3 (21%) patients (%)
"O=C(CCCCCCC(=O)Nc1ccccc1)NO [vorinostat, reference compound]",asymptomatic hypophosphatemia reported with single agent,[6]; review of toxicities of HDAC inhibitors,5%
